Measured values published in ChEMBL document CHEMBL5046221, “Identification of Pyrimidine-Based Lead Compounds for Understudied Kinases Implicated in Driving Neurodegeneration” (J Med Chem, 2022).

Key:
[1] = biological target: Casein kinase II subunit alpha (Homo sapiens, UniProt P68400); test: Inhibition of full length recombinant human CSNK2A1 using RRRDDDSDDD as substrate incubated for 40 mins in presence of [gamma-33P-ATP] by radiometric scintillation assay
Method in brief: (§1)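 Eurofins radiometric enzymatic assay with ATP at Km for each kinase. IC50 was derived from a 9-point dose–response curve run in duplicate.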

[2] = biological target: Serine/threonine-protein kinase PRP4 homolog (Homo sapiens, UniProt Q13523); test: Inhibition of recombinant human PRP4 (663 to end residues) using casein as substrate incubated for 120 mins in presence of [gamma-33P-ATP] by radiometric scintillation assay; method in brief: as §1
Chain of Serine/threonine-protein kinase PRP4 homolog (Q13523 whole entry): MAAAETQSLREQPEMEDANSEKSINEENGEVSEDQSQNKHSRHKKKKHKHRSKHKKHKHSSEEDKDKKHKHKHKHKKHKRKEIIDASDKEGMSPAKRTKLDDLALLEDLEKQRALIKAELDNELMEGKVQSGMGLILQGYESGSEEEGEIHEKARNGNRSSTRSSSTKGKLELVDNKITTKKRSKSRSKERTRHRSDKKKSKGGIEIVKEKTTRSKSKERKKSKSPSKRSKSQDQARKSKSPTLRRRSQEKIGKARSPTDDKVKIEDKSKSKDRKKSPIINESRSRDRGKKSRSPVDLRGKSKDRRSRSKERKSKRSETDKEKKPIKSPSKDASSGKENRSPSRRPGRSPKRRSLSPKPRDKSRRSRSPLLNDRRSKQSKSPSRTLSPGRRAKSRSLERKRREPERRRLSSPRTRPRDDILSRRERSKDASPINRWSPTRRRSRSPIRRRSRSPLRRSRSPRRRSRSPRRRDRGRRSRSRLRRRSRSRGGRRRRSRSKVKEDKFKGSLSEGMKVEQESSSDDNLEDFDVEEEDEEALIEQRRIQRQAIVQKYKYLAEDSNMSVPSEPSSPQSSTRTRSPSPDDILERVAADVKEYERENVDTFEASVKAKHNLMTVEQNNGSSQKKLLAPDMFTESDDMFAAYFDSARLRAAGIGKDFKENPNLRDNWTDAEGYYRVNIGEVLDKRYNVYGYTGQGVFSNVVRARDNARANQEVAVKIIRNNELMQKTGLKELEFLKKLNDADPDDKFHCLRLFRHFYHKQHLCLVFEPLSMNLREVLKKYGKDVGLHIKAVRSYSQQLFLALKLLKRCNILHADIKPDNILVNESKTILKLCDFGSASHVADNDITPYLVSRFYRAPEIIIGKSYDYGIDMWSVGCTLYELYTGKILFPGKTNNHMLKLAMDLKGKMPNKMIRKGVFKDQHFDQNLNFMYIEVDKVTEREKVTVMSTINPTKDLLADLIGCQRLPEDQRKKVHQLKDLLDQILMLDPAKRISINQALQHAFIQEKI

[3] = biological target: MAP kinase-interacting serine/threonine-protein kinase 2 (Homo sapiens, UniProt Q9HBH9); test: Inhibition of full length recombinant human MKNK2 using myelin basic protein as substrate incubated for 40 mins in presence of [gamma-33P-ATP] by radiometric scintillation assay
Chain of MAP kinase-interacting serine/threonine-protein kinase 2 (Q9HBH9 whole entry): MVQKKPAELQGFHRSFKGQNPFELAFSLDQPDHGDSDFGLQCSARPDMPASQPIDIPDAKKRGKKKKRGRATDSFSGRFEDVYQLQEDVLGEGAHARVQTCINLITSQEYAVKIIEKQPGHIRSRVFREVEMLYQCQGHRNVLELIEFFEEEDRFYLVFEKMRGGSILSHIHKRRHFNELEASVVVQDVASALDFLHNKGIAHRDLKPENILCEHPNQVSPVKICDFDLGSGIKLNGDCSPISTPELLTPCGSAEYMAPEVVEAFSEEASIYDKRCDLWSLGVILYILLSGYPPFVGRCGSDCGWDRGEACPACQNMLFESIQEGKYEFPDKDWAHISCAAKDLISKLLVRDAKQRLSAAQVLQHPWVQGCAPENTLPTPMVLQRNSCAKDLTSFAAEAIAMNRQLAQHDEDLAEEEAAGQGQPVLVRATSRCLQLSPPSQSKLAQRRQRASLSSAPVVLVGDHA
Method in brief: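 Eurofins radiometric kinase assay run at ATP equal to Km for each kinase. 9-point dose–response in duplicate gives the IC50.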

[4] = biological target: Activin receptor type-1 (Homo sapiens, UniProt Q04771); test: Inhibition of human ALK2 (147 to end residues) using casein as substrate incubated for 40 mins in presence of [gamma-33ATP] by scintillation counting based radiometry assay; method in brief: as §1
Chain of Activin receptor type-1 (Q04771 whole entry): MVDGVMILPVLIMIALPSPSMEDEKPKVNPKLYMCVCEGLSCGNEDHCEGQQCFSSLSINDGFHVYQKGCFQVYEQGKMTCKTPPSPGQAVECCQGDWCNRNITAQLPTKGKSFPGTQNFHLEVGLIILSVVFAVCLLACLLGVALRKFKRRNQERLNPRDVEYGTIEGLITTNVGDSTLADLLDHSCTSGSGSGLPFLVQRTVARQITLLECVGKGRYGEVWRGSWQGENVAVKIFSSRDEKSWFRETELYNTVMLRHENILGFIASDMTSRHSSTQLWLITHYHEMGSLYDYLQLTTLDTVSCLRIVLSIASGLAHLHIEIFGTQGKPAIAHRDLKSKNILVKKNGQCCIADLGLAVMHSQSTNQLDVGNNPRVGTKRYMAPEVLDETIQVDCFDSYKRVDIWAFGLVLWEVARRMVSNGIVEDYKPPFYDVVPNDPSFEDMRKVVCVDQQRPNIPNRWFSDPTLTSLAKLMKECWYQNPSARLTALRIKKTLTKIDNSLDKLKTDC

[5] = biological target: T1, Serine/threonine-protein kinase 17B (Homo sapiens) (UniProt O94768); test: Inhibition of full length recombinant human DRAK2 using KKRPQRRYSNVF as substrate at 1 uM incubated for 120 mins in presence of [gamma-33P-ATP] by radiometric scintillation assay relative to control
T1 sequence (whole entry): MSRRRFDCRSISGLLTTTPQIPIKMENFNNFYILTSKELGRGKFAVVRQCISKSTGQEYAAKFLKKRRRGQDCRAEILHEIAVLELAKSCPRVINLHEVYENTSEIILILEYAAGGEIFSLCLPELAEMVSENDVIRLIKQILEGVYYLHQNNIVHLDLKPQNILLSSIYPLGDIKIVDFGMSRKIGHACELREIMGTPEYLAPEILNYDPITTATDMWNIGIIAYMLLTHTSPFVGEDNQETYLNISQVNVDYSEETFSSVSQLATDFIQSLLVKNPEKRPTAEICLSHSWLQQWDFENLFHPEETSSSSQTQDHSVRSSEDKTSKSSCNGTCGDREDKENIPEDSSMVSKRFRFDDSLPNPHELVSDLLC
Method in brief: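 Eurofins radiometric kinase assay with ATP at Km for each kinase. Compound was tested at a single 1 μM concentration in duplicate, and the result is reported as percent of control.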

Chain of Casein kinase II subunit alpha (P68400 whole entry): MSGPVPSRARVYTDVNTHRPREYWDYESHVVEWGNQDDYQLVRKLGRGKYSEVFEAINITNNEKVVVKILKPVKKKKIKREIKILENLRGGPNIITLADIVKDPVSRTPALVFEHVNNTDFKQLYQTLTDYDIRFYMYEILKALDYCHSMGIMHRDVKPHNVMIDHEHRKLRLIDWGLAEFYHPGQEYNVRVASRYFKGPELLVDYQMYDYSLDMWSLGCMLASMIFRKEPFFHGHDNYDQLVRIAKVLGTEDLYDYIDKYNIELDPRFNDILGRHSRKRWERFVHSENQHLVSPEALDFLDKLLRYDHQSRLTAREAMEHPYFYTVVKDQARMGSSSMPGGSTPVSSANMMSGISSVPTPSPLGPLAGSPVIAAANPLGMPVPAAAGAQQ

Compound `NS(=O)(=O)c1ccc(CNc2nc(Nc3cccc(CN4CCOCC4)c3)ncc2Br)cc1` has an IC50 [1] of over 10 µM and an IC50 [2] of over 10 µM.

Work on `NS(=O)(=O)c1ccc(CNc2nc(Nc3cccc(NC(=O)N4CCCC4)c3)ncc2Br)cc1` yielded an IC50 [3] of 1010 nM.

`c1cc(CN2CCOCC2)cc(Nc2nccc(NCCc3cnc[nH]3)n2)c1` was tested, and the IC50 [4] was 537 nM and the % control [5] was 65%.
